Experimental data as given in ChEMBL document CHEMBL1149168, “Discovery and evaluation of potent P1 aryl heterocycle-based thrombin inhibitors” (J Med Chem, 2004).

Columns and labels:
Coagulation factor X = Coagulation factor X (Homo sapiens, UniProt P00742); experiment: Inhibitory potency of compound against human Coagulation factor Xa
[1] = Ability to double the activated partial thromboplastin time (2x APTT) in human plasma; assay type: functional
Prothrombin = Prothrombin (Homo sapiens, UniProt P00734); experiment: Inhibitory potency against human thrombin
[2] = Oral bioavailability of compound in rhesus macaques; assay type: ADME, organism-based, Macaca mulatta; settings: rhesus monkey, in vivo
[3] = Oral bioavailability of compound in rat; assay type: ADME, organism-based; settings: in vivo
[4] = Oral bioavailability in dog; assay type: ADME, organism-based, Canis lupus familiaris; settings: in vivo
Canis familiaris = species: Canis familiaris; experiment: Half life of compound in dog was determined; assay type: ADME, organism-based, Canis lupus familiaris; settings: in vivo
[5] = Half-life of compound in dog following p.o. administration of 1 mg/kg; assay type: ADME, organism-based, Canis lupus familiaris; parameters: dose 1 mg/kg, route oral; settings: in vivo, po
Procedure, shortened: (§1)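 Male beagle dogs (10–12 kg), fasted overnight, were given the inhibitor orally at the stated mg/kg as a solution or suspension in 0.5% methocel. Plasma was stored at –20 °C until HPLC analysis.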

[6] = Maximum plasma concentration of compound in dog following p.o. administration of 1 mg/kg; assay type: ADME, organism-based, Canis lupus familiaris; parameters: dose 1 mg/kg, route oral; settings: po; procedure, shortened: as §1
[7] = Half-life of compound in dog following p.o. administration of 0.95 mg/kg; assay type: ADME, organism-based, Canis lupus familiaris; parameters: dose 0.95 mg/kg, route oral; settings: in vivo, po; procedure, shortened: as §1
[8] = Maximum plasma concentration of compound in dog following p.o. administration of 0.95 mg/kg; assay type: ADME, organism-based, Canis lupus familiaris; parameters: dose 0.95 mg/kg, route oral; settings: po; procedure, shortened: as §1
[9] = Maximum plasma concentration of compound in dog following p.o. administration of 0.9 mg/kg; assay type: ADME, organism-based, Canis lupus familiaris; parameters: dose 0.9 mg/kg, route oral; settings: po; procedure, shortened: as §1
[10] = Half-life of compound in dog following p.o. administration of 0.9 mg/kg; assay type: ADME, organism-based, Canis lupus familiaris; parameters: dose 0.9 mg/kg, route oral; settings: in vivo, po; procedure, shortened: as §1
[11] = Half life of compound in dog following oral administration; assay type: ADME, organism-based, Canis lupus familiaris; settings: in vivo; procedure, shortened: as §1
[12] = Half-life of compound in dog following p.o. administration of 0.5 mg/kg; assay type: ADME, organism-based, Canis lupus familiaris; parameters: dose 0.5 mg/kg, route oral; settings: in vivo, po; procedure, shortened: as §1
[13] = Maximum plasma concentration of compound in dog following p.o. administration of 0.5 mg/kg; assay type: ADME, organism-based, Canis lupus familiaris; parameters: dose 0.5 mg/kg, route oral; settings: po; procedure, shortened: as §1

Chain of Coagulation factor X (P00742 41-179 limits assumed): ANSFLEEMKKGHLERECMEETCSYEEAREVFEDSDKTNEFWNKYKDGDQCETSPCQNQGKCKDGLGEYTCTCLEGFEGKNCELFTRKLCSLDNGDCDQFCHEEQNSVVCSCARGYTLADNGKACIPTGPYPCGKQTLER
Chain of Coagulation factor X (P00742 235-488 limits assumed): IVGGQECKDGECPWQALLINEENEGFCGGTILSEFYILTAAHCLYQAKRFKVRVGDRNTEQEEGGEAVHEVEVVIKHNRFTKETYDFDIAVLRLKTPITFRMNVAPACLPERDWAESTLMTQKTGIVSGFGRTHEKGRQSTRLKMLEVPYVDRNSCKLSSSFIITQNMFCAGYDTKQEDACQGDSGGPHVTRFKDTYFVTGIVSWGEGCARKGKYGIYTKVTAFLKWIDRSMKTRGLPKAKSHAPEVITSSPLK

| Ki (Prothrombin) [nM] | SMILES | 2x APTT [1] [µM] | other results |
| --- | --- | --- | --- |
| 7.3 | Cc1ccc(NS(=O)(=O)Cc2ccccc2)c(=O)n1CC(=O)NCc1ccccc1-n1cncn1 | 1.06 |  |
|  | Cc1nc(N)ccc1CNC(=O)Cn1c(C)cnc(NCCc2ccccc2)c1=O [L-375378] |  | bioavailability [2]: 60%; bioavailability [3]: 42%; bioavailability [4]: 91% |
|  | O=C(Cn1c(Cl)cnc(NCC(F)(F)c2ccccn2)c1=O)NCc1ncccc1F [DPOC-4088] |  | T1/2 (Canis familiaris): 4.5 h |
| 0.33 | N[C@H](Cc1ccccc1)C(=O)N1CCC[C@H]1CC(=O)NCc1cc(Cl)ccc1-n1cnnn1 | 0.23 |  |
| 7.2 | O=C(Cn1ccnc(NCC(F)(F)c2cccc[n+]2[O-])c1=O)NCc1ccccc1-n1cncn1 | 0.98 |  |
| 0.096 | O=C(Cn1c(Cl)cnc(NCC(F)(F)c2ccccn2)c1=O)NCc1ccccc1-n1cnnn1 | 0.22 |  |
| 0.21 | O=C(Cn1c(Cl)cnc(NCC(F)(F)c2cccc[n+]2[O-])c1=O)NCc1ccccc1-n1cncn1 | 0.29 | half-life [5]: 1.4 h; Cmax [6]: 860 nM |
| 0.033 | O=C(Cn1ccnc(NCC(F)(F)c2ccccn2)c1=O)NCc1cc(Cl)ccc1-n1cnnn1 | 0.2 | half-life [7]: 2 h; Cmax [8]: 1310 nM; Ki (Coagulation factor X): 10 nM |
| 0.05 | O=C(Cn1c(Cl)cnc(NCC(F)(F)c2cccc[n+]2[O-])c1=O)NCc1ccccc1-n1cnnn1 | 0.2 |  |
| 1.1 | O=C(Cn1ccnc(NCC(F)(F)c2cccc[n+]2[O-])c1=O)NCc1ccccc1-n1cnnn1 | 0.42 | Ki (Coagulation factor X): 370 nM |
| 12 | O=C(Cn1c(Cl)cnc(NCC(F)(F)c2ccccn2)c1=O)NCc1ccccc1 | 2.68 |  |
| 2 | N[C@H](Cc1ccccn1)C(=O)N1CCC[C@H]1CC(=O)NCc1ccccc1-n1cncn1 | 0.39 |  |
| 2.7 | O=C(Cn1ccnc(NCC(F)(F)c2ccccn2)c1=O)NCc1ccccc1-n1cnnn1 | 0.52 |  |
| 3 | N[C@@H](C(=O)N1CCC[C@H]1C(=O)NCc1cc(Cl)ccc1Cl)C(c1ccccc1)c1ccccc1 |  | half-life [11]: 1.67 h; bioavailability [4]: 45% |
| 0.45 | O=C(Cn1c(Cl)cnc(NCC(F)(F)c2ccccn2)c1=O)NCc1ccccc1-n1cncn1 | 0.23 | half-life [12]: 3.5 h; Cmax [13]: 1130 nM |
| 0.44 | O=C(Cn1c(Cl)cnc(NCC(F)(F)c2ccccn2)c1=O)NCc1cccc(Cl)c1 | 0.79 |  |
| 1.4 | Cc1ccc(NS(=O)(=O)Cc2ccccc2)c(=O)n1CC(=O)NCc1ccccc1-n1cnnn1 | 0.37 |  |
| 0.013 | O=C(Cn1ccnc(NCC(F)(F)c2cccc[n+]2[O-])c1=O)NCc1cc(Cl)ccc1-n1cnnn1 | 0.12 | Ki (Coagulation factor X): 5 nM |
| 4.2 | O=C(Cn1c(Cl)cnc(NCC(F)(F)c2ccccn2)c1=O)NCc1ccccc1-c1c[nH]cn1 | 1.83 |  |
| 940 | O=C(Cn1c(Cl)cnc(NCC(F)(F)c2ccccn2)c1=O)NCc1ccccc1-c1nnn[nH]1 |  |  |
|  | O=C(Cn1c(Cl)cnc(NCC(F)(F)c2cccc[n+]2[O-])c1=O)NCc1cc(Cl)ccc1-n1cnnn1 | 0.13 |  |
| 0.085 | O=C(Cn1ccnc(NCC(F)(F)c2cccc[n+]2[O-])c1=O)NCc1cc(Cl)ccc1-n1cncn1 | 0.26 |  |
| 16 | O=C(Cn1ccnc(NCC(F)(F)c2ccccn2)c1=O)NCc1ccccc1-n1cncn1 | 2.06 |  |

| SMILES | Ki (Prothrombin) [nM] | 2x APTT [1] [µM] | other results |
| --- | --- | --- | --- |
| Cc1ccc(NS(=O)(=O)Cc2ccccc2)c(=O)n1CC(=O)NCc1cc(Cl)ccc1-n1cnnn1 | 0.018 | 0.23 | Ki (Coagulation factor X): 11 nM |
| O=C(Cn1c(Cl)cnc(NCC(F)(F)c2ccccn2)c1=O)NCc1cc(Cl)ccc1-n1cncn1 | < 0.01 | 0.17 |  |
| O=C(Cn1c(Cl)cnc(NCC(F)(F)c2ccccn2)c1=O)NCc1ccccc1-c1ncc[nH]1 | 7.2 | 2.88 |  |
| O=C(Cn1c(Cl)cnc(NCC(F)(F)c2ccccn2)c1=O)NCc1ccccc1-c1csnn1 | 0.84 | 0.6 |  |
| O=C(Cn1c(Cl)cnc(NCC(F)(F)c2ccccn2)c1=O)NCc1ccccc1-n1cccn1 | 6.9 | 1.9 |  |
| N[C@H](Cc1ccccn1)C(=O)N1CCC[C@H]1CC(=O)NCc1cc(Cl)ccc1-n1cnnn1 | 0.4 | 0.2 |  |
| Cn1nnc(-c2ccccc2CNC(=O)Cn2c(Cl)cnc(NCC(F)(F)c3ccccn3)c2=O)n1 | 5.8 | 1.72 |  |
| O=C(Cn1c(Cl)cnc(NCC(F)(F)c2ccccn2)c1=O)NCc1ccccc1-c1cc[nH]n1 | 5.6 | 2.08 |  |
| Cc1ccc(-n2cncn2)c(CNC(=O)CN2C=CN=C(NCC(F)(F)c3ccccn3)C2)c1 | 0.24 | 0.33 | Cmax [9]: 1040 nM; half-life [10]: 1.2 h |
| N[C@H](Cc1ccccc1)C(=O)N1CCC[C@H]1CC(=O)NCc1ccccc1-n1cncn1 | 1.06 |  |  |
| Cn1nnnc1-c1ccccc1CNC(=O)Cn1c(Cl)cnc(NCC(F)(F)c2ccccn2)c1=O | 1.2 | 0.34 |  |
| O=C(Cn1c(Cl)cnc(NCC(F)(F)c2ccccn2)c1=O)NCc1ccccc1-n1ccnc1 | 6.3 | 1.29 |  |
| O=C(Cn1c(Cl)cnc(NCC(F)(F)c2ccccn2)c1=O)NCc1cc(Cl)ccc1-n1cnnn1 | 0.0015 | 0.18 |  |
| Cc1ccc(NS(=O)(=O)Cc2ccccc2)c(=O)n1CC(=O)NCc1cc(Cl)ccc1-n1cncn1 | 0.16 | 0.36 |  |
| O=C(Cn1c(Cl)cnc(NCC(F)(F)c2ccccn2)c1=O)NCc1ncccc1-n1cncn1 | 0.66 | 0.33 |  |
| O=C(Cn1c(Cl)cnc(NCC(F)(F)c2ccccn2)c1=O)NCc1ncccc1-n1cnnn1 | 0.14 | 0.25 |  |
| O=C(Cn1c(Cl)cnc(NCC(F)(F)c2cccc[n+]2[O-])c1=O)NCc1cc(Cl)ccc1-n1cncn1 | < 0.01 | 0.2 |  |
| O=C(Cn1c(Cl)cnc(NCC(F)(F)c2ccccn2)c1=O)NCc1ccccc1-n1cnnc1 | 3.5 | 0.52 |  |
